Here are results for 24 molecules from ChEMBL document CHEMBL4428138, “Design, Synthesis, and Antitumor Evaluation of 4-Amino-(1H)-pyrazole Derivatives as JAKs Inhibitors” (ACS Med Chem Lett, 2016).

In one assay the test system is K562. The assay can be described thus: Antiproliferative activity against human K562 cells after 48 hrs by MTT assay. The settings on record: K562, 48 h. The assay is classed as functional, cell-based. The procedure, abridged:
(§1)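 Panel: human prostate cancer PC-3, breast cancer MCF-7, erythroleukemia HEL, myelogenous leukemia K562 and lymphoid leukemia MOLT4 lines. Cells were exposed to compound for 48 h with MTT read-out.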
In general terms: Tetrazolium dyes change colour on reduction, which living cells bring about.

In assay [1] the test system is HEL. In words: Antiproliferative activity against HEL cells harboring JAK2 V617F mutant after 48 hrs by MTT assay. The note with it: Homo sapiens. The assay is classed as functional, cell-based. Summed up:
as §1

The target of assay [2] is Non-receptor tyrosine-protein kinase TYK2 (Homo sapiens) (UniProt P29597). In words: Inhibition of TYK2 (unknown origin) at 20 nM relative to control.
Assay [3] deals with Proto-oncogene tyrosine-protein kinase Src (Homo sapiens) (UniProt P12931). The assay can be described thus: Inhibition of SRC (unknown origin) at 20 nM relative to control.
Assay [4] addresses ALK tyrosine kinase receptor (Homo sapiens) (UniProt Q9UM73). The assay can be described thus: Inhibition of ALK (unknown origin) at 20 nM relative to control.
The next assay relates to MCF7. The assay can be described thus: Antiproliferative activity against human MCF7 cells after 48 hrs by MTT assay. The assay is classed as functional, cell-based. The note with it: MCF7, 48 h. Summed up: as §1
Assay [5] concerns the target RAC-alpha serine/threonine-protein kinase (Homo sapiens) (UniProt P31749). In words: Inhibition of AKT1 (unknown origin) at 20 nM relative to control.
Assay [6] concerns the target RAF proto-oncogene serine/threonine-protein kinase (Homo sapiens) (UniProt P04049). In words: Inhibition of RAF1 (unknown origin) at 20 nM relative to control.
For assay [7], the target named is Tyrosine-protein kinase JAK1 (Homo sapiens, UniProt P23458). The assay can be described thus: Inhibition of human recombinant JAK1 using Ulight-CAGAGAIETDKEYYTVKD as substrate by LANCE assay.
Assay [8] concerns the target Epidermal growth factor receptor (Homo sapiens) (UniProt P00533). In words: Inhibition of EGFR (unknown origin) at 20 nM relative to control.
Assay [9] addresses Tyrosine-protein kinase JAK3 (Homo sapiens, UniProt P52333). In words: Inhibition of human recombinant JAK3 using Ulight-CAGAGAIETDKEYYTVKD as substrate by LANCE assay.
For assay [10], the target named is Receptor-type tyrosine-protein kinase FLT3 (Homo sapiens) (UniProt P36888). The assay can be described thus: Inhibition of FLT3 (unknown origin) at 20 nM relative to control.
Assay [11] has as its target Hepatocyte growth factor receptor (Homo sapiens) (UniProt P08581). The assay can be described thus: Inhibition of c-Met (unknown origin) at 20 nM relative to control.
For a further assay, the system named is MOLT-4. In words: Antiproliferative activity against human MOLT4 cells after 48 hrs by MTT assay. The assay is classed as functional, cell-based. The settings on record: MOLT-4, 48 h. Summed up:
as §1

In assay [12] the target is Tyrosine-protein kinase ABL1 (Homo sapiens) (UniProt P00519). In words: Inhibition of ABL (unknown origin) at 20 nM relative to control.
Tyrosine-protein kinase ABL1 (Homo sapiens), sequence (P00519 whole entry): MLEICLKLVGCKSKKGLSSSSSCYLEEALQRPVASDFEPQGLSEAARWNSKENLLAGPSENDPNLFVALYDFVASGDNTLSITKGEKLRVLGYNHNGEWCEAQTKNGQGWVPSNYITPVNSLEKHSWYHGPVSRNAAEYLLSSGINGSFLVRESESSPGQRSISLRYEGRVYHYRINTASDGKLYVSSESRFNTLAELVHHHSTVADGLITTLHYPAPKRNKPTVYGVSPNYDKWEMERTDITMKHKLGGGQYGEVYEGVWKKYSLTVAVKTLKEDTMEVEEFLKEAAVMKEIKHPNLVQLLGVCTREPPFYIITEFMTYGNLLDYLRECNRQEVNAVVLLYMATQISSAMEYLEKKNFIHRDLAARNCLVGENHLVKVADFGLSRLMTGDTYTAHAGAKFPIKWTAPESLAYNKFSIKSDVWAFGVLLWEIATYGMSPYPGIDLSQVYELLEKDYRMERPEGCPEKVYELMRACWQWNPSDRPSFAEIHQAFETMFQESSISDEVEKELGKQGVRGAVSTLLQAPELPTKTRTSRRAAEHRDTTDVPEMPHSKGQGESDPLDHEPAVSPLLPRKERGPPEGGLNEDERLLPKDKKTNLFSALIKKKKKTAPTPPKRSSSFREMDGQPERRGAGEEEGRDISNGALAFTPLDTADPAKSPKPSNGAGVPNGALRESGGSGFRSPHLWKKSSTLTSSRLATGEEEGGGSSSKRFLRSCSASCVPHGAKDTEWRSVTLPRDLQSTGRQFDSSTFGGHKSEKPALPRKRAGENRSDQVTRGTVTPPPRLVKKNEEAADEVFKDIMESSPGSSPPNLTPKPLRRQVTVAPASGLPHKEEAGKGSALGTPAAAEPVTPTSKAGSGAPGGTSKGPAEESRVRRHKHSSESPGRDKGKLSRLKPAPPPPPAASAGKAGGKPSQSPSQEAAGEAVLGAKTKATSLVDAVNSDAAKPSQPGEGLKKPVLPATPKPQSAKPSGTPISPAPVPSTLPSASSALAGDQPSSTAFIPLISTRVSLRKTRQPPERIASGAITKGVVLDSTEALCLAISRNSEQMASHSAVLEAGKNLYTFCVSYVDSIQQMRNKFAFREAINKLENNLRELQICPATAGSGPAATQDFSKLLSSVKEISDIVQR
The subject of assay [13] is HEL. The assay can be described thus: Antiproliferative activity against HEL cells harboring JAK2 V617F mutant at 5 uM after 48 hrs by MTT assay. The assay is classed as functional, Homo sapiens.
For assay [14], the target named is Mast/stem cell growth factor receptor Kit (Homo sapiens) (UniProt P10721). The assay can be described thus: Inhibition of c-Kit (unknown origin) at 20 nM relative to control.
Assay [15] addresses Cyclin-dependent kinase 4 (Homo sapiens) (UniProt P11802). In words: Inhibition of CDK4 (unknown origin) at 20 nM relative to control.
A further assay has as its system PC-3. In words: Antiproliferative activity against human PC3 cells after 48 hrs by MTT assay. The note with it: PC-3, 48 h. The assay is classed as functional, cell-based. Summed up: as §1
Assay [16] concerns the target Platelet-derived growth factor receptor alpha (Homo sapiens) (UniProt P16234). In words: Inhibition of PDGFRalpha (unknown origin) at 20 nM relative to control.
For assay [17], the target named is Focal adhesion kinase 1 (Homo sapiens) (UniProt Q05397). The assay can be described thus: Inhibition of FAK (unknown origin) at 20 nM relative to control.
Focal adhesion kinase 1 (Homo sapiens), sequence (Q05397 2-1052 limits assumed): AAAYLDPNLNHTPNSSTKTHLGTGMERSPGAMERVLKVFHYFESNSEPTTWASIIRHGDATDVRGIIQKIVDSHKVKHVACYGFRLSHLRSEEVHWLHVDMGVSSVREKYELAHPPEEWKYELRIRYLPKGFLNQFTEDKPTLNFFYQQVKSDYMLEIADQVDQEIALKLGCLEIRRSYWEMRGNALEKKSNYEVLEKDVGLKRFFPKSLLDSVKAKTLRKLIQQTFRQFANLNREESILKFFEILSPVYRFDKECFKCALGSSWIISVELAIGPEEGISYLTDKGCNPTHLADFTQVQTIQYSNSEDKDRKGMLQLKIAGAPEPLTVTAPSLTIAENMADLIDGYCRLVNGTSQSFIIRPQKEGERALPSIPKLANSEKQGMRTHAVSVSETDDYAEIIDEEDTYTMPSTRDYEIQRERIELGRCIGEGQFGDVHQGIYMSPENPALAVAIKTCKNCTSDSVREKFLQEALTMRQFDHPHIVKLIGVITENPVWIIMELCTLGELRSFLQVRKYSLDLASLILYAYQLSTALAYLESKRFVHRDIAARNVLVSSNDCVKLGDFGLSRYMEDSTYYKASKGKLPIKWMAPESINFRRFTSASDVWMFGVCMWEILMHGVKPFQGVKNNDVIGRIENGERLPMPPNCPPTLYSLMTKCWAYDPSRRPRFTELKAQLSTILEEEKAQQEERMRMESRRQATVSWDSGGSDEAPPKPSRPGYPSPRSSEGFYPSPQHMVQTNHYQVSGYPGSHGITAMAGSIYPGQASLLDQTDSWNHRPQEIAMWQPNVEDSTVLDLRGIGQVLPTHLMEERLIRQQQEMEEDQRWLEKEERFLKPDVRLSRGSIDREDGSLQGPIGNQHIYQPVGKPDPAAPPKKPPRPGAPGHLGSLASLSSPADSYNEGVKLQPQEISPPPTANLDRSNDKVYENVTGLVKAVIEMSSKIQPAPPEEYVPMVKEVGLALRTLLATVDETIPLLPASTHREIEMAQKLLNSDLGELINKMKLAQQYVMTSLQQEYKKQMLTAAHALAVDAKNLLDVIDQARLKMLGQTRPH
Assay [18] addresses Vascular endothelial growth factor receptor 2 (Homo sapiens) (UniProt P35968). In words: Inhibition of VEGFR2 (unknown origin) at 20 nM relative to control.
Assay [19] in a line: Selectivity ratio of IC50 for human MCF7 cells to IC50 for HEL cells harboring JAK2 V617F mutant. The assay is classed as functional.
Assay [20] is described as follows: Selectivity ratio of IC50 for human PC3 cells to IC50 for human K562 cells. The assay is classed as functional.
Assay [21] is described as follows: Selectivity ratio of IC50 for human MOLT4 cells to IC50 for HEL cells harboring JAK2 V617F mutant. The assay is classed as functional.
The nature of assay [22]: Selectivity ratio of IC50 for human PC3 cells to IC50 for HEL cells harboring JAK2 V617F mutant. The assay is classed as functional.
Assay [23] can be described thus: Selectivity ratio of IC50 for human MOLT4 cells to IC50 for human K562 cells. The assay is classed as functional.
Assay [24] is described as follows: Selectivity ratio of IC50 for human MCF7 cells to IC50 for human K562 cells. The assay is classed as functional.

The structures appear in SMILES notation.

ALK tyrosine kinase receptor (Homo sapiens), sequence (Q9UM73 19-1620 limits assumed): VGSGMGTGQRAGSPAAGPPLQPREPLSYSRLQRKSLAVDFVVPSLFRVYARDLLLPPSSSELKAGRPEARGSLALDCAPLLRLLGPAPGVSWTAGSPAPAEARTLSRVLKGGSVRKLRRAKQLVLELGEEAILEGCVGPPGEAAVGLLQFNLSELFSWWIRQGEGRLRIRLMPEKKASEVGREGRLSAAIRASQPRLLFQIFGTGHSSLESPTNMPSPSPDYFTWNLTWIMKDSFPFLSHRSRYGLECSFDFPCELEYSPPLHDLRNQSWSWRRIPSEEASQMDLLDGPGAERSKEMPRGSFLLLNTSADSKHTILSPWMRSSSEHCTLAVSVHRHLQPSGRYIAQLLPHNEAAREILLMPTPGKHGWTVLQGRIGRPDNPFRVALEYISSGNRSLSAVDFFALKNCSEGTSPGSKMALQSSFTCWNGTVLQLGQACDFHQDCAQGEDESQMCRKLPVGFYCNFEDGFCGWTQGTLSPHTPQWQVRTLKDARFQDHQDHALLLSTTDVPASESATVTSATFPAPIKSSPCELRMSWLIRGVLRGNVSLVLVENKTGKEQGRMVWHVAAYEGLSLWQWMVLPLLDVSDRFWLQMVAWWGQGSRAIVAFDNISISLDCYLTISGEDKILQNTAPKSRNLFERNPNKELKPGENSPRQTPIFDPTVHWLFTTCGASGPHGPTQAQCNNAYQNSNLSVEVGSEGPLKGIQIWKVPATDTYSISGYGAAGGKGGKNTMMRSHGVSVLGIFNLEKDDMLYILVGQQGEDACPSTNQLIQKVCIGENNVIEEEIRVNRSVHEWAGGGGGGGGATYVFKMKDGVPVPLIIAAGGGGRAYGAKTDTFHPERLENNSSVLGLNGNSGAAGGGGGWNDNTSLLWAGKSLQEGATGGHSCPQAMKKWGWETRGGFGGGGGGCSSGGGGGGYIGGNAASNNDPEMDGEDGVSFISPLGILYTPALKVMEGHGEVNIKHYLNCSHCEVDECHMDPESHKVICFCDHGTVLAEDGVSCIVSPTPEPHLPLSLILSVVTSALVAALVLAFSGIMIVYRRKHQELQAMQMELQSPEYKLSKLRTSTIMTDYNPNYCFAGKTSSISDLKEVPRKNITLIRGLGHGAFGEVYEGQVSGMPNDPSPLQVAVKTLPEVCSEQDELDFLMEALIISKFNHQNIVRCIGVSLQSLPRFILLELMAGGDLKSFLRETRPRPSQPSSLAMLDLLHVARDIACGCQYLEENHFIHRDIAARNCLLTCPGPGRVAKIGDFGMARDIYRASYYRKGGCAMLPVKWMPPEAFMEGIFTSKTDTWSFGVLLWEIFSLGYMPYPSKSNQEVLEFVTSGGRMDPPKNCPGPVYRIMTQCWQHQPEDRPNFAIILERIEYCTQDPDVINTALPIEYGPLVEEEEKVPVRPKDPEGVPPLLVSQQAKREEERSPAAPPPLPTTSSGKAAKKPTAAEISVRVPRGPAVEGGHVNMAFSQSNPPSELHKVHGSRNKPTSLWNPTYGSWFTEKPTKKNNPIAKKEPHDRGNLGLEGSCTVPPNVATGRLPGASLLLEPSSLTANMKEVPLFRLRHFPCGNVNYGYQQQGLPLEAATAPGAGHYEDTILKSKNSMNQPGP
Vascular endothelial growth factor receptor 2 (Homo sapiens), sequence (P35968 whole entry): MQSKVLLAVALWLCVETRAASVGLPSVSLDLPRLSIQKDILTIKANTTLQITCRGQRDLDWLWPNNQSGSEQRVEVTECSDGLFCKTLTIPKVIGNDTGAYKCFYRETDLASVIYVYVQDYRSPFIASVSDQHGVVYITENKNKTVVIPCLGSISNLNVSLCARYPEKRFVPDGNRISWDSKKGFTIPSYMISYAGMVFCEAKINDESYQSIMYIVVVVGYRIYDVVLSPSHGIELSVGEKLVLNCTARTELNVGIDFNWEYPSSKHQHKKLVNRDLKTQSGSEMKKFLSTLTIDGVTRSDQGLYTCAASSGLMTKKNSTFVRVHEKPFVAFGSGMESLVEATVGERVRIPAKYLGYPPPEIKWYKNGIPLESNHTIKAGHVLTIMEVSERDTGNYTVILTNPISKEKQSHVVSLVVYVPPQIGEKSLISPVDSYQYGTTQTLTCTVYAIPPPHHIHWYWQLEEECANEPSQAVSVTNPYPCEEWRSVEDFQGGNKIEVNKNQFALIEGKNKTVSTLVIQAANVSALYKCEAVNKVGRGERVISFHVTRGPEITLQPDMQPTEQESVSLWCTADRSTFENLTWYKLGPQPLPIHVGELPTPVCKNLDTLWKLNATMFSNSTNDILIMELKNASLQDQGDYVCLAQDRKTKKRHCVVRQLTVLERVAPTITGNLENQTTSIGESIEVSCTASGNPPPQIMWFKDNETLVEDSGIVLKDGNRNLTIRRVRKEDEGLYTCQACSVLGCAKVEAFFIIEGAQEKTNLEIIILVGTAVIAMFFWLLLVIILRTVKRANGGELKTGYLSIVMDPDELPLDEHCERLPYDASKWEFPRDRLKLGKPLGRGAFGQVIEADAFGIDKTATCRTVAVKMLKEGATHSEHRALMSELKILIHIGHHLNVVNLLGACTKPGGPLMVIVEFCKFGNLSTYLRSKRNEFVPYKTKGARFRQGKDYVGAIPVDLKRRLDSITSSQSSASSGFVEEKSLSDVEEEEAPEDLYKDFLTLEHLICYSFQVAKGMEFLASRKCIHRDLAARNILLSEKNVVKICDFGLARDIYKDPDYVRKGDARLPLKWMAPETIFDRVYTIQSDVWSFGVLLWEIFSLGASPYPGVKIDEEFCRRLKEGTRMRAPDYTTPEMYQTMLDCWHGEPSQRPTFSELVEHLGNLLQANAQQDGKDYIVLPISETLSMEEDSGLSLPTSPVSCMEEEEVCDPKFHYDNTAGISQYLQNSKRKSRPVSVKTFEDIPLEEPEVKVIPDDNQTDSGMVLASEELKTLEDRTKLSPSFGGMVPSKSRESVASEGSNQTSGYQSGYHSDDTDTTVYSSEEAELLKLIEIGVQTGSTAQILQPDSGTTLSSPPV

`Clc1cccc(Nc2nc(Nc3cn[nH]c3)ncc2Cl)c1`: the IC50 (in general, the point on the concentration scale where inhibition reaches its midpoint) in the assay with K562 worked out at 0.77 µM; in the assay with HEL [1] it was 1.08 µM; in the assay on MCF7, 1.33 µM; in assay [7], 0.0034 µM; in assay [9], 0.0035 µM; with MOLT-4, 1.61 µM. In addition, in the assay on PC-3, it took 1.08 µM to reach half-maximal inhibition (IC50). Moreover, the inhibition – broadly, the change of the read-out against control, counted positive when it falls – is 79.4% in assay [2]; 27% in [3]; 6.9% in assay [4]; 7.5% in assay [5]; -7.1% in [6]; 10.5% in assay [8]. Further, the inhibition in assay [10] is 78.7%; in assay [11], 17.9%; in [12], -3.1%; in assay [14], 12.1%; in [15], 36.2%; in [16] it was 54.1%. The figures for the inhibition in [17] and in [18] were 33.5% and 48.6%, respectively. The same molecule gave an Activity in the assay with HEL [13] above 50%.

`Clc1cccc(Nc2nc(Nc3cn[nH]c3)nc3ccccc23)c1`: the results for the IC50 with K562, with HEL [1] and in the assay on MCF7 were above 8.3 µM, 9.71 µM and above 5 µM, respectively. In the assay on HEL [13], this molecule yielded an Activity below 50%.

In turn, `N#Cc1ccccc1Nc1ccnc(Nc2cn[nH]c2)n1` yielded an Activity with HEL [13] below 50%.

The molecule `Clc1ccc(Nc2nc(Nc3cn[nH]c3)nc3[nH]ccc23)cc1` returned an Activity with HEL [13] above 50%.

Molecule `Clc1ccccc1CNc1nc(Nc2cn[nH]c2)nc2ccccc12` showed an Activity in the assay with HEL [13] below 50%.

Consider `Clc1ccc(Nc2nc(Nc3cn[nH]c3)ncc2Cl)cc1`, for which the IC50 in the assay with K562 was determined as 1.7 µM; in the assay on HEL [1], 1.53 µM; in the assay with MCF7 it was 1.93 µM; in the assay with MOLT-4, 1.37 µM; with PC-3, 2.57 µM. This molecule came in with an Activity in the assay on HEL [13] above 50%.

As to `Clc1ccccc1CNc1nc(Nc2cn[nH]c2)nc2[nH]ccc12`, the IC50 in the assay on K562 is 3.72 µM; with MCF7, above 5 µM; in the assay with MOLT-4, above 5 µM; in the assay with PC-3, 13.5 µM. The same molecule yielded an Activity in the assay with HEL [13] above 50%.

For `C#Cc1cccc(Nc2ccnc(Nc3cn[nH]c3)n2)c1`, the Activity in the assay on HEL [13] is below 50%.

In the case of `Fc1cnc(Nc2cn[nH]c2)nc1Nc1ccc(Cl)cc1`, the IC50 in the assay with K562 turned out to be 3.79 µM; in the assay with HEL [1], 3.96 µM; with PC-3, 10.4 µM. Further, in the assay with HEL [13], the Activity is below 50%.

Take `N#CC[C@H](C1CCCC1)n1cc(-c2ncnc3[nH]ccc23)cn1` [RUXOLITINIB]: the IC50 with K562 was 10.3 µM; with HEL [1] it was 2.62 µM; in the assay on MCF7, above 5 µM; with PC-3 it was above 5 µM.

Turning to `Clc1cnc(Nc2cn[nH]c2)nc1Nc1ccccc1`, the IC50 is above 8.3 µM with K562; 5.93 µM in the assay on HEL [1]; 3.66 µM in the assay with MCF7; above 5 µM in the assay with MOLT-4; 5.38 µM in the assay with PC-3. The molecule also gave an Activity in the assay with HEL [13] above 50%.

`c1ccc(Nc2nc(Nc3cn[nH]c3)nc3ccccc23)cc1` had an Activity in the assay with HEL [13] below 50%.

As for `C#Cc1cccc(Nc2nc(Nc3cn[nH]c3)nc3ccccc23)c1`, the Activity in the assay on HEL [13] is given as below 50%.

Molecule `COc1ccc(Nc2nc(Nc3cn[nH]c3)nc3ccccc23)cc1` displayed an Activity with HEL [13] below 50%.

As for `c1ccc(Nc2nc(Nc3cn[nH]c3)nc3[nH]ccc23)cc1`, the IC50 in the assay on K562 is 0.37 µM; with HEL [1] it was 0.35 µM; in the assay with MCF7, above 5 µM; in the assay on MOLT-4, above 5 µM; with PC-3, 4.47 µM. In addition, the inhibition is 34.6% in assay [2]; 12.6% in assay [3]; 15.1% in [4]; -3% in assay [5]; 3.7% in assay [6]; 8.3% in assay [8]. Also, the inhibition in assay [10] was 15.2%; in assay [11], 6.3%; in assay [12] it was 3.1%; in [14], 0.6%; in assay [15], -5.3%; in assay [16] it was 11.9%. The inhibition amounted to 7.4% in assay [17] and 0% in [18]. The “Ratio IC50” value in [19], in assay [20], in assay [21], in assay [22], in [23] and in [24] was above 10 throughout. The molecule further yielded an Activity in the assay on HEL [13] above 50%.

`Clc1ccccc1Nc1ccnc(Nc2cn[nH]c2)n1` displayed an Activity in the assay on HEL [13] below 50%.

In the case of `Fc1ccc(Nc2nc(Nc3cn[nH]c3)ncc2Cl)cc1`, the IC50 was 1.86 µM in the assay on K562; 1.18 µM in the assay with HEL [1]; 1.87 µM in the assay with MCF7; 3.28 µM with MOLT-4; 1.03 µM in the assay with PC-3. For the same molecule, the Activity in the assay with HEL [13] is listed as above 50%.

`Fc1cnc(Nc2cn[nH]c2)nc1Nc1ccccc1` showed an Activity in the assay on HEL [13] below 50%.

In the assay on HEL [13], `Clc1ccc(Nc2nc(Nc3cn[nH]c3)nc3ccccc23)cc1` showed an Activity below 50%.

Take `COc1ccc(Nc2nc(Nc3cn[nH]c3)ncc2Cl)cc1`: the IC50 was found to be 2.08 µM in the assay with K562, 1.76 µM in the assay with HEL [1] and 2.3 µM in the assay with PC-3. The molecule also showed an Activity in the assay on HEL [13] above 50%.

Turning to `COc1ccc(Nc2nc(Nc3cn[nH]c3)ncc2F)cc1`, the Activity in the assay with HEL [13] is below 50%.

Turning to `COc1ccc(Nc2nc(Nc3cn[nH]c3)nc3[nH]ccc23)cc1`, the Activity with HEL [13] is above 50%.

For `Clc1ccccc1Nc1nc(Nc2cn[nH]c2)ncc1Cl`, the IC50 in the assay on K562 is 1.29 µM; in the assay on HEL [1] it was 1.24 µM; in the assay on MCF7, 1.1 µM; with MOLT-4, 1.26 µM; with PC-3, 1.13 µM. Also, the Activity in the assay with HEL [13] is reported as above 50%.

In the case of `Clc1ccc(Nc2ccnc(Nc3cn[nH]c3)n2)cc1`, in the assay with HEL [13], the Activity was below 50%.
